# MC4R antag cAMP – human MC4R antagonism in cAMP assay. MC4R-expressing cells, MTII-stimulated cAMP, LANCE TR-FRET. inhibition, % at 6.5 µM. 360,000 tested, 0.48% active. P32245;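 active = inhibition above its plate's cutoff, the mean of tested wells on that plate plus 3 SD, cut at about 29% in these data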;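 also: 0% = Melanotan II alone and 100% = Melanotan II plus saturating MCL0020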
#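 Material: U2OS-MC4R stable cell line | Reagent: Melanotan II challenge after compound preincubation | Doses: One concentration, 6.5 µM nominal | Incubation: 30-min compound preincubation, 1-h Melanotan II challenge, 1-h detection, room temperature | Signal: TR-FRET cAMP assay | Replicates: One well per compound, no replicates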
# Beta2AR agonist – human beta-2 adrenergic receptor agonism by FAP | Am2.2-beta2AR cells, FAP receptor internalization, flow cytometry | 340,000 tested, 0.43% active | response, % (test concentration not listed) | P07550;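 active = response above a set limit, near 3 SD of response in nonfluorescent compounds, cut at about 42% in these data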
# m5-HT2A agonist – mouse HTR2A agonism via beta-arrestin recruitment. P35363. CHO-K1 mHTR2A beta-arrestin complementation, luminescence; percent of 30 µM serotonin response. activation, % at 7.6 µM. 360,000 tested, 0.66% active. AID 624169;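 active = activation above a run cutoff, the mean activation of all tested compounds plus 3 SD, cut at about 14% in these data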;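 also: 0% = plate median of compound wells and 100% = 30 µM serotonin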
# Target sequence (P35363 whole entry, looked up): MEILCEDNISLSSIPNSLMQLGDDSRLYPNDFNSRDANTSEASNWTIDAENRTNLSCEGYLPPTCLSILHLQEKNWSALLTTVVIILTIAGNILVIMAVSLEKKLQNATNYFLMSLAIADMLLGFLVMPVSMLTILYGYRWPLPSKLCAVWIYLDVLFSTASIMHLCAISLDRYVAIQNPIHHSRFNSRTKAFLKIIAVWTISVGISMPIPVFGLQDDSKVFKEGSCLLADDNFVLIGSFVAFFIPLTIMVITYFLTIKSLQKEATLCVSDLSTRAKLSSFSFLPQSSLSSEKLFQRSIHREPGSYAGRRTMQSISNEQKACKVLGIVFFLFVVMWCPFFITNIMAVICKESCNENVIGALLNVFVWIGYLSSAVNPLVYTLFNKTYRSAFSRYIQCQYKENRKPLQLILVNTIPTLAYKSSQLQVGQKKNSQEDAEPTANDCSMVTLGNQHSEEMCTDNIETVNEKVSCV
# MC4R barr agon – human MC4R agonism via beta-arrestin; P32245; U2OS MC4R beta-arrestin complementation, luminescence; percent of melanotan II response, DMSO zero; activation, % at 8.9 µM; 360,000 tested, 0.98% active; AID 540308;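 active = activation above a per-plate cutoff, the mean activation of sample wells on that plate plus 3 SD, cut at about 8% in these data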
# TAAR1 antag – human TAAR1 antagonism; 360,000 tested, 1.5% active; AID 624466; inhibition, % at 3 µM; Q96RJ0; CHO RD-HGA16 TAAR1, Fluo-8 calcium fluorescence, antagonist;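 active = inhibition above a per-plate cutoff, the mean inhibition of test compounds on that plate plus 3 SD, cut at about 49% in these data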;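 also: 0% = DMSO plus EC80 beta-PEA response and 100% = DMSO alone without agonist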
#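 Assay system: RD-HGA16 CHO cells with stable hTAAR1 and Gα16 / Reagent: EC80 β-phenethylamine stimulus / Doses: 3 µM, single point / Timing: dye loading 75 min at 37 °C, then 30 min room temperature / Measured by: Fluo-8 intracellular calcium dye fluorescence, real-time kinetic reads / Controls: vehicle wells and EC80 agonist wells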
# TAAR1 ag – agonists of human TAAR1 | Q96RJ0 | CHO RD-HGA16 TAAR1, Fluo-8 calcium fluorescence; vehicle wells 0%, saturating PEA agonist 100% | activation, % at 3 µM | 360,000 tested, 0.99% active | AID 624467;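 active = activation above the mean activation of all test compounds in the run plus 3 SD, cut at about 38% in these data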
#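 Repeats: no replicates (n 1) | Material: CHO-derived RD-HGA16 cells with stable Gα16 and human TAAR1 | Technique: Kinetic Fluo-8 calcium fluorescence | Schedule: 17-24 h seeding, 75 min 37 °C dye, 30 min RT | Evaluation: % activation from peak over basal fluorescence ratio, DMSO-to-PEA scaled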
# MOR ag counter – counter-screen for mouse HTR2A agonists: human mu opioid receptor agonists; shares compounds with m5-HT2A agonist; U2OS OPRM1 beta-arrestin PathHunter, luminescence; DMSO 0%, DAMGO 9.3 µM 100%; activation, % at 9.3 µM; 2,300 tested, 5.3% active; AID 624380;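 active = mean activation above the mean of DMSO-only wells plus 3 SD, cut at about 0.5% in these data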
# HTR2A ag conf – mouse HTR2A agonism confirmed. shares compounds with m5-HT2A agonist. CHO-K1 PathHunter beta-arrestin recruitment, luminescence; DMSO 0%, 30 µM serotonin 100%. activation, % at 7.6 µM. 2,300 tested, 19% active. AID 624381;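 active = mean activation across triplicates above the hit threshold derived in the original primary screen, cut at about 15% in these data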
# Numbers without * were called inactive; · = no result shown. An excerpt weighted towards active compounds, which were near 4.3% of everything screened.
SMILES,MC4R antag cAMP,Beta2AR agonist,m5-HT2A agonist,MC4R barr agon,TAAR1 antag,TAAR1 ag,MOR ag counter,HTR2A ag conf
CCc1nc2c(OCc3ccc(C#N)cc3)cccn2c1N(C)C(=O)c1cccs1,1.5,·,-3.0,-1.4,-21.7,-0.6,·,·
CC1CC(C)CN(CCOc2cccc(Cl)c2Cl)C1 (configuration not stated),-0.3,4.7,29.7*,1.6,6.6,7.4,-0.4,78.0*
Cc1nn2c(c1-c1ccccc1)NC1=C(C(=O)CCC1)C2c1ccccc1 (configuration not stated),11.9,-3.2,15.6*,0.5,-5.6,4.8,-0.5,-3.4
CCOC(=O)c1c2c(n(Cc3ccccc3)c1C)C(=O)C(=O)c1ccccc1-2,-7.0,10.0,15.2*,1.9,55.4*,2.8,1.8*,9.3
CN(Cc1ccccc1)C(=O)COC(=O)c1cc(NS(=O)(=O)c2cccs2)ccc1O,8.1,-17.1,21.0*,-0.7,27.9,12.8,0.0,4.9
CC(NC(=O)C(NC(=O)OCc1ccccc1)C(C)O)C(=O)OCc1ccccc1 (configuration not stated),·,·,·,·,-20.2,-0.7,·,·
COc1ccc([N+](=O)[O-])cc1NS(=O)(=O)c1cc(C(=O)N2CCN(C)CC2)ccc1OC,7.9,-3.0,7.2,-1.5,-8.0,1.1,·,·
O=c1c2ccccc2c2ccccc2c(=O)n1Nc1ccccc1,16.7,·,19.6*,1.0,-18.7,4.4,-0.4,-2.2
CCOC(=O)C1CCN(C(=O)COC(=O)c2cccc(NS(=O)(=O)c3ccccc3)c2)CC1,7.8,16.0,2.4,-3.6,17.2,7.8,·,·
Cc1nc(SCC(=O)NCCc2ccc(Cl)cc2)nc(C)c1C,1.8,8.9,15.5*,-0.2,-22.0,0.2,-0.7,-4.6
O=C(CSc1ncnc2c1oc1ccccc12)Nc1cccc(C(F)(F)F)c1,-2.6,-6.2,-1.1,5.6,1.6,1.9,·,·
O=CNc1ccc(OC(=O)c2cncc(Br)c2)cc1,12.3,11.4,-0.4,0.2,-22.9,2.3,·,·
CCOc1cc(CN2CCN(C(=O)c3ccco3)CC2)ccc1OC,1.7,5.2,18.0*,1.8,22.1,6.4,-0.5,71.0*
COc1ccc(NC(=O)c2sccc2-n2cccc2)cc1,7.4,-3.6,5.1,-1.4,-22.5,-1.1,·,·
CC(C)(C)c1ccc(-c2cc(NC(=O)Cc3c[nH]c4ccccc34)ccc2Nc2cccnc2)cc1,·,·,·,·,-32.1,1.4,·,·
Fc1ccc(NCc2nnc3n2CCCCC3)cc1,-5.2,0.0,19.5*,-2.8,-30.9,3.0,0.0,3.1
CC(C)(C)NC(=O)C(c1cc2ccccc2o1)n1c(=O)c(-c2ccco2)nc2ccccc21 (configuration not stated),·,·,16.2*,·,-12.0,12.3,-0.8,-4.2
C(/C=C/c1ccccc1)=N/N1CCN(c2ccccc2)CC1,-0.8,6.2,-2.2,-1.7,-4.0,6.1,·,·
Cc1ccc(N(C)S(=O)(=O)c2cccc(C(=O)Oc3ccc4c(C)cc(=O)oc4c3)c2)cc1,17.9,13.7,19.1*,0.2,10.4,5.0,-0.5,-3.3
CCN1C(=O)C(=O)N(CC(=O)Nc2cccc(C(F)(F)F)c2)C1=O,0.8,10.7,44.0*,-2.0,-10.6,0.5,-0.7,-4.4
COC(=O)c1cc2c(c3c4ccccc4n(S(=O)(=O)c4ccccc4)c13)C(=O)N(Cc1ccc(N(C)C)cc1)C2,·,·,·,·,-26.2,-1.8,·,·
Cc1ccc(S(=O)(=O)N2[C@@H](c3ccc(C(C)C)cc3)C(C(=O)O)=C[C@H]2C(C)(C)C)cc1,-15.1,22.3,5.5,3.5,-8.6,0.2,·,·
CSc1ncccc1C(=O)Nc1ccc(S(=O)(=O)N2CCCC2)cc1,0.4,10.4,-5.3,0.1,-2.7,12.3,·,·
Cc1cc(O)cc(=O)n1-c1cccc(C(F)(F)F)c1,·,·,·,·,-23.5,7.2,·,·
CC(NC(=O)c1ccc2ccccc2n1)c1ccc(S(N)(=O)=O)cc1 (configuration not stated),-1.7,3.6,16.6*,-0.6,0.5,0.3,-0.1,0.9
SMILES,MC4R antag cAMP,Beta2AR agonist,m5-HT2A agonist,MC4R barr agon,TAAR1 antag,TAAR1 ag,MOR ag counter,HTR2A ag conf
O=C(CSc1nnc(Cc2cc(=O)[nH]c(=O)[nH]2)n1-c1ccccc1)N1CCCc2ccccc21,5.4,3.4,16.1*,-0.4,0.5,3.0,-0.7,-2.3
CCC(C(=O)O)n1cnc2scc(-c3ccc(C)c(C)c3)c2c1=O (configuration not stated),18.9,11.4,24.1*,0.8,5.5,10.3,-0.4,-2.1
CCOc1ccc(C(=O)Nc2ccc(NC(=O)c3ccccc3)cc2)cc1Br,3.7,2.2,25.4*,-1.4,-9.8,4.9,-0.6,-1.1
CC(C)C(C(=O)Nc1nccs1)c1ccc(Cl)cc1 (configuration not stated),5.3,3.9,-1.9,-3.0,6.5,28.5,·,·
CSCc1cc(C(=O)NC2CC2)c(N)s1,·,·,1.5,·,-17.7,6.0,·,·
CC(C)C[C@@H](CN1CCC[C@H]1CN1C(=O)C(=O)NC[C@@H]1Cc1ccccc1)N1C[C@H](Cc2ccc(O)cc2)N(CC2CCCCC2)C(=O)C1=O,·,·,15.0*,·,-17.2,0.6,-0.5,-2.7
Cc1nnc(NC(=O)c2nc(S(=O)(=O)Cc3ccccc3)ncc2Cl)s1,12.8,6.1,15.3*,1.5,-4.6,-0.7,0.1,-2.0
O=C(NCc1ccccc1)[C@@H]1CCCN1C(=O)[C@H]1CCCN1C(=O)c1ccc(F)cc1F,·,·,·,·,-18.7,0.3,·,·
Cc1nnsc1C(=O)NC1CCCc2c1cnn2-c1ccc(C(C)(C)C)cc1 (configuration not stated),5.6,16.2,14.5*,-3.5,15.9,-1.3,-0.2,1.7
O=C(Nc1ccc(F)c(Cl)c1)C1Cc2c(-c3ccccc3Oc3ccccc3)ccnc2O1 (configuration not stated),6.7,·,5.2,1.0,13.5,1.0,·,·
C[C@@H](NC(=O)Cn1cnc2c(OCc3ccccc3)ncnc21)c1cccc2ccccc12,6.4,-0.4,15.7*,-0.5,27.8,7.8,·,-0.8
O=C(CCCc1ccccc1)N1CCN(C2CCCCC2)CC1,3.5,-15.7,25.4*,-0.4,13.9,0.5,0.8*,14.3
